A selection: hits, their analogues and other compounds. The true share with any hit is near 2.2%.
E-sel inducer – induces E-selectin expression in human endothelial cells; P16581; HUVEC E-selectin immunofluorescence imaging; normalized: neutral wells 0, TNF-alpha wells 100; activation, % at 7.58 µM; 260,000 compounds, 0.37% hits;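 active means mean E-selectin-positive cell signal at least 10% of the positive control, reached in at least 60% of replicates, without over 20% cell loss; inconclusive means no rule given, readout overlaps actives, possibly toxicity-flagged; inactive means the rest, including those meeting only one limit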
Target sequence (P16581 whole entry, looked up): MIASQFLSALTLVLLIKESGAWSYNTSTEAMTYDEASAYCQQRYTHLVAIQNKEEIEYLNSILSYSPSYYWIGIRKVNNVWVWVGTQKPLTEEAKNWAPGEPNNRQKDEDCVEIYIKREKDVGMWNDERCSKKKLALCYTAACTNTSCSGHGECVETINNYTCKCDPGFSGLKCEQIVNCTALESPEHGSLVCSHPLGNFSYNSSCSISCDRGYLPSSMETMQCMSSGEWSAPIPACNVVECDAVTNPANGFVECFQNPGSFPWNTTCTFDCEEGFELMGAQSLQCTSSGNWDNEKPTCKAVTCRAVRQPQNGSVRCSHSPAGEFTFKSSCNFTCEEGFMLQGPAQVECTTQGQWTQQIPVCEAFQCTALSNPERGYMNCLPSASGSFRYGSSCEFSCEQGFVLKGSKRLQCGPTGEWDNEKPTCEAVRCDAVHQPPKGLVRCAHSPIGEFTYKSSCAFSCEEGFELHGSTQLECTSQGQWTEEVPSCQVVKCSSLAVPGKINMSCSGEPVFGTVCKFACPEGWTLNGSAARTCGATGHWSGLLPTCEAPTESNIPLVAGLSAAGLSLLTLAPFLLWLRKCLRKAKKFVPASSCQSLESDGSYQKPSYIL
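assay system = HUVEC, human umbilical vein endothelial cells | input = 3,000 HUVEC seeded per well | medium = EGM-2 growth medium on 0.1% gelatin-coated wells | dosing = one compound dose added by pin transfer | signal = immunofluorescence imaging | read-out basis = % PE-positive cells | control set = TNF-alpha, DMSO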
C2C12 statin – protects C2C12 myotubes from simvastatin toxicity | ATP luminescence, 48 h; scaled: DMSO 0, geranylgeraniol control 100 | rescue of ATP level, % at 7.49 µM | 330,000 compounds, 0.78% hits;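 active means mean ATP rescue above about 67%, or every replicate alone reaching that limit, limit read from the data, passing the limit was not always enough; inconclusive means no clear call, values can overlap the other calls; inactive means mean under the limit and some replicate under it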;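 further: myotubes were challenged with 10 µM simvastatin during compound exposure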
DENV2 CPE rescue – DENV2-induced cell death inhibition | DENV2-infected cells, cytopathic effect rescue, plate reader | CPE inhibition, % at 9.99 µM | 350,000 compounds, 1.7% hits; in the data active means CPE inhibition above about 20%, passing the limit was not always enough; inconclusive means no clear call, values can overlap the other calls; tested in BHK-21 cells;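 further: 0% = median of neutral control wells and 100% = median of positive control wells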
Numbers without * were called inactive.

Screening CCc1cnc(N2[C@@H](C#N)[C@H](c3ccc(C4=CCCCC4)cc3)[C@@H]2CO)s1 returned E-sel inducer 0, C2C12 statin 19 and DENV2 CPE rescue 0.
CO[C@@H]1CN(C)C(=O)c2ccc(NC(=O)C3CC3)cc2OC[C@@H](C)N(C(=O)c2ccncc2)C[C@H]1C was read as E-sel inducer 0, C2C12 statin 6 and DENV2 CPE rescue -7.
O=C(c1cccc(Br)c1)N1CCCC1 was read as C2C12 statin 14.
Screening CCS(=O)(=O)Nc1ccc2c(c1)C(=O)N(C)C[C@H](OC)[C@H](C)CN(CC1CCCCC1)[C@@H](C)CO2 returned E-sel inducer 0, C2C12 statin -1 and DENV2 CPE rescue -3.
Screening Nc1ncnc2c1ncn2[C@@H]1O[C@H](C(=O)N[C@@H](CCc2ccccc2)C(=O)N2CCN(C(=O)C(F)(F)F)CC2)[C@@H](O)[C@H]1O returned E-sel inducer 0 and DENV2 CPE rescue -7.
For CSc1cc(-c2ccc(Cl)cc2)c(C(=O)N2CCCC2)s1 the results were C2C12 statin 126*.
`O=C(NC(=S)N1CCN(c2ccc(F)cc2)CC1)c1cccs1` gave C2C12 statin 6 and DENV2 CPE rescue -3.
Screening COc1ccc(NC(=O)N[C@@H]2C=C[C@H](CC(=O)NC3CCCCC3)O[C@H]2CO)cc1 returned E-sel inducer 0, C2C12 statin 1 and DENV2 CPE rescue 8.
For O=C(Nc1cc(F)ccc1F)N[C@@H]1CC[C@@H](CCn2cc(C3CCCC3)nn2)O[C@@H]1CO the results were E-sel inducer 0 and DENV2 CPE rescue -2.
`C[C@H]1CN([C@@H](C)CO)C(=O)c2cc(NC(=O)Cc3ccccc3)ccc2O[C@H]1CN(C)S(=O)(=O)c1ccc(Cl)cc1` gave E-sel inducer 24, C2C12 statin -19 and DENV2 CPE rescue 5.
`CCNc1ccc(C(=O)Nc2ccc3nc(C)sc3c2)cc1[N+](=O)[O-]` gave DENV2 CPE rescue 33*.
COc1ccc(S(=O)(=O)Nc2ccc3c(c2)C(=O)N([C@H](C)CO)C[C@@H](C)[C@H](CN(C)Cc2ccncc2)OCCCC[C@H](C)O3)cc1 was read as E-sel inducer 0 and DENV2 CPE rescue -11.
C[C@H](O)C#Cc1ccc2c(c1)O[C@H](CN(C)C(=O)C1CC1)[C@@H](C)CN([C@@H](C)CO)S2(=O)=O was read as E-sel inducer 0, C2C12 statin -1 and DENV2 CPE rescue 57*.
O=C(Nc1cccc(F)c1)N1CCCCN2[C@H](CO)[C@@H](c3ccc(C#CC4CC4)cc3)[C@H]2C1 was read as E-sel inducer 0 and DENV2 CPE rescue -3.
Screening CCn1cc([N+](=O)[O-])c(C(=O)N2N=C(c3cccc4ccccc34)CC2c2ccccc2O)n1 (centres undefined) returned C2C12 statin 80*.
Screening O=C(c1ccccc1[N+](=O)[O-])N1CCN(c2ccc(N3CCOCC3)nn2)CC1 returned E-sel inducer 58* and C2C12 statin 1.
`C[C@@H]1CN([C@@H](C)CO)S(=O)(=O)c2ccc(C#C[C@@H](C)O)cc2O[C@@H]1CN(C)C(=O)C1CCCCC1` gave C2C12 statin 0 and DENV2 CPE rescue -15.
Cc1noc(C)c1NC(=O)Nc1ccc2c(c1)CC(=O)N([C@@H](C)CO)C[C@H](C)[C@H](CN(C)C(=O)Nc1cccc3ccccc13)O2 was read as E-sel inducer 0, C2C12 statin 17 and DENV2 CPE rescue 17.
Screening COc1ccc(NC(=O)N[C@@H]2CC[C@@H](CCNS(=O)(=O)c3cccc(Cl)c3)O[C@H]2CO)cc1 returned E-sel inducer -1, C2C12 statin -8 and DENV2 CPE rescue 1.
`CNc1cc(-n2nc(C)cc2-c2ccccc2)ncn1` gave C2C12 statin 9.
`COc1cccc(C2=CC(=O)CC(C)(C)C2)c1` gave E-sel inducer 0, C2C12 statin 15 and DENV2 CPE rescue 1.
Screening CCOC(=O)CCCCC(=O)c1[nH]c(=O)[nH]c1CSc1nc2ccccc2[nH]1 returned C2C12 statin 95* and DENV2 CPE rescue -3.
For Cc1cccc([C@@H]2[C@@H]3C(=O)N(Cc4ccccc4)C(=O)[C@@H]3[C@]3(Cc4ccccc4)C(=O)N(c4ccccc4)C(=O)N23)c1 the results were E-sel inducer 0, C2C12 statin 24 and DENV2 CPE rescue 1.
Screening O=C(c1ccc[nH]1)N1O[C@@H]2C=C[C@H]1C2 returned E-sel inducer 2, C2C12 statin 2 and DENV2 CPE rescue 62*.
C[C@@H]1CN([C@@H](C)CO)C(=O)c2cccc(NS(=O)(=O)c3ccc(Cl)cc3)c2O[C@@H]1CN(C)C(=O)Nc1ccc2c(c1)OCO2 was read as E-sel inducer -8, C2C12 statin 40 and DENV2 CPE rescue 2.
CCCNC(=O)N1CC(=O)N2[C@H](C1)[C@@H](c1ccc(-c3cccc(C)c3)cc1)[C@@H]2CO was read as E-sel inducer 1 and DENV2 CPE rescue 6.
For Cn1cnnc1SCC(=O)Nc1ccc(Br)cc1F the results were C2C12 statin 71*.
Screening CCOc1ccc(CCN2C(=S)N([C@@H](CC(C)C)CN3CCCC3CN3C(=S)NC[C@@H]3Cc3ccc(O)cc3)C[C@@H]2Cc2ccc(O)cc2)cc1 (some centres undefined) returned E-sel inducer 0, C2C12 statin 5 and DENV2 CPE rescue 31*.
CCN1CCN(C(=O)/C=C/c2ccc3c(c2)OCO3)CC1 was read as C2C12 statin -2 and DENV2 CPE rescue 11.
For COc1ccc(C(=O)N2C[C@@H]3[C@H](c4ccccc42)[C@H](CO)N3C(=O)NC(C)C)cc1 the results were E-sel inducer 0, C2C12 statin -7 and DENV2 CPE rescue 27*.
Screening C[C@@H]1CN([C@H](C)CO)C(=O)c2cc(NC(=O)Nc3ccc4c(c3)OCO4)ccc2O[C@H]1CN(C)S(=O)(=O)c1ccccc1 returned E-sel inducer 34* and DENV2 CPE rescue -7.
C[C@H](CO)N1C[C@H](C)[C@H](CN(C)Cc2ccc(C(=O)Nc3ccccc3N)cc2)Oc2ccc(NS(=O)(=O)c3cn(C)cn3)cc2CC1=O was read as E-sel inducer 0 and DENV2 CPE rescue -5.
`Cc1ccc(NC(=O)CSCC(=O)Nc2ccc(S(=O)(=O)N3CCCC3)cc2)cc1` gave E-sel inducer -1 and DENV2 CPE rescue -4.
Screening O=C(C[C@@H]1CC[C@H]2[C@@H](COC[C@@H](O)CN2CCC(F)(F)F)O1)NCc1ccc(Oc2ccccc2)cc1 returned E-sel inducer 0, C2C12 statin 18 and DENV2 CPE rescue 13.
Screening CO[C@@H]1CN(C)C(=O)c2cc(NC(=O)NC(C)C)ccc2OC[C@H](C)N(Cc2ccccn2)C[C@@H]1C returned E-sel inducer 0, C2C12 statin -2 and DENV2 CPE rescue 73*.
For C[C@@H]1CN([C@H](C)CO)C(=O)c2cc(NC(=O)CCC(F)(F)F)ccc2O[C@@H]1CN(C)S(=O)(=O)c1ccc(Cl)cc1 the results were E-sel inducer 1, C2C12 statin -37 and DENV2 CPE rescue -11.
O=c1c2ccccc2sc2ccc(NCCCN3CCOCC3)cc12 was read as E-sel inducer 1, C2C12 statin -4 and DENV2 CPE rescue 2.
Screening CCc1ccccc1NC(=O)CSc1nnc(CNC(=O)c2ccco2)n1C returned E-sel inducer 0, C2C12 statin 5 and DENV2 CPE rescue -7.
For COc1ccc(-c2ccc([C@@H]3[C@@H](CO)N4C(=O)CN(C(=O)NC(C)C)C[C@@H]34)cc2)cc1 the results were E-sel inducer 0 and DENV2 CPE rescue 9.
CN(c1ccccc1)c1ncnc2c1ncn2C was read as C2C12 statin 1 and DENV2 CPE rescue 89*.
C[C@@H]1CN([C@H](C)CO)C(=O)Cc2cc(NS(=O)(=O)c3ccc(Cl)cc3)ccc2O[C@@H]1CN(C)CC1CCCCC1 was read as E-sel inducer -9, C2C12 statin 49 and DENV2 CPE rescue 49*.
